The entries come from a sample that favours hits as a whole.
Jurkat NFkB inh: inhibitors of the PMA/ionomycin-induced NF-kB reporter in Jurkat cells; PMA/ionomycin-induced NF-kB luciferase reporter, luminescence; inhibition, % at 4 µM; hit rate 0.53% among 330,000; AID 435003; in the data active means inhibition above about 50%
UPR CHOP act: activators of apoptotic arm of unfolded protein response (CHOP); CHO-CHOP luciferase reporter, UPR activation, luminescence; percent of tunicamycin response over DMSO baseline; activation, % at 10 µM; hit rate 0.34% among 330,000; AID 449763;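 active means at 10 µM dose, activation of 40% or more, normalized to positive control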
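System: CHO CHOP reporter cells. Amount: 500 cells per well. Buffer or medium: F12 medium, 10% FBS. Compound dosing: one dose, 10 µM in 0.5% DMSO. Incubation: 6 h compound exposure at 37 °C after overnight seeding. Technique: Steady-Glo luciferase luminescence. Benchmarks: tunicamycin and DMSO controls.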
UPR XBP1 act: activators of adaptive arm of unfolded protein response (XBP1); CHO-XBP1 luciferase reporter, IRE1-XBP1 UPR activation, luminescence; percent of tunicamycin response, DMSO as zero; activation, % at 20 µM; hit rate 0.33% among 330,000; AID 463104;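 active means versus positive control, 20 µM dose yields 30% or more activation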
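Material: CHO-XBP1 cells stably carrying IRE1-XBP1-driven luciferase reporter | Medium: F12 with 10% serum | Compound dosing: 20 µM single concentration, DMSO 1% | Incubation: Overnight seeding at 37 °C, 6 h compound treatment at 37 °C | Detection: Steady-Glo luminescence read | Read-out basis: % activation of reporter signal versus tunicamycin and DMSO controls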
CHOP inh: CHOP inhibition in unfolded protein response; CHO-K1 CHOP-promoter luciferase, tunicamycin-induced, 15-18 h; inhibition, % at 10 µM; hit rate 3.8% among 220,000; AID 2732;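 active means compounds that reduced the stress-induced luciferase reporter signal by more than about 70% of percent inhibition, limit read from the data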
697 NFkB inh: lowers PMA/ionomycin-induced NF-kB signal in 697 B cells | hit rate 0.33% among 330,000 | inhibition, % at 4 µM | 697 B-cell NF-kB luciferase reporter, 16 h; in the data active means inhibition above about 35%
CHOP inh conf: confirmation of CHOP induction inhibitors | CHO-CHOP promoter luciferase reporter, tunicamycin-induced, luminescence | AID 504437 | inhibition, % at 10 µM | shares compounds with CHOP inh | hit rate 45% among 2,100;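 active means mean of three repeat readings of reporter signal inhibition above a set limit, cut at about 70% in these data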
Each line names hits and unclear results; the compound was inactive in the other large screens (follow-up assays come after a bar, where shown).

CCCCCCn1c(N2CCC(C)CC2)nc2c1c(=O)[nH]c(=O)n2C	CHOP inh 100 | CHOP inh conf 105
CC(=O)Nc1ccccc1/C=C/c1ccc2c(C)cc(C)c(O)c2n1	CHOP inh 97 | CHOP inh conf inactive
Cc1ccsc1/C=N/n1c(-c2cc(-c3ccccc3)n[nH]2)n[nH]c1=S	none
CC(=O)C(C(C)=O)c1c(Cl)c(O)c(O)c2c(C(=O)c3ccccc3)coc12	none (no result: CHOP inh) | CHOP inh conf 100
C=CCc1cccc(/C=N/NC(=O)CCC(=O)Nc2ccc(C)cc2)c1O	CHOP inh 98 | CHOP inh conf inactive
O=C(NNC(=O)c1cccc2ccccc12)c1ccc(-c2ccccc2)cc1	CHOP inh 98 | CHOP inh conf 82
O=c1c2cc(Br)ccc2nc(-c2cccc(C(F)(F)F)c2)n1O	CHOP inh 99 | CHOP inh conf inactive
COc1cccc(Cn2cc(C)cc(NC(=O)NCc3ccccc3)c2=O)c1	none (no result: CHOP inh)
Nc1nnnn1/N=C/c1cccc(OCc2ccccc2Cl)c1	CHOP inh 104.2 | CHOP inh conf inactive
c1ccc(-c2csc(NC3CCCCC3)n2)cc1	none (no result: CHOP inh)
Cc1csc(SCC(=O)Nc2nc3ccccc3s2)n1	none
O=C(NCC1CCCO1)c1ccc2c(=O)n(Cc3ccc(Cl)cc3)c(=S)[nH]c2c1 (centres undefined)	CHOP inh 102.8 | CHOP inh conf inactive
N#Cc1c(Cl)c(Cl)c2nnc(-c3ccc(Br)cc3)n2c1Cl	CHOP inh 104 | CHOP inh conf inactive
COc1ccc(CNC(=O)CN2C(=O)c3ccc([N+](=O)[O-])cc3C2=O)cc1	none (no result: CHOP inh)
CC(C)Cc1nnc(NC(=O)CSc2nc(-c3ccccc3)cc(=O)[nH]2)s1	none
O=C(Nc1ccccc1)C1=C[C@@H](c2coc3ccccc3c2=O)C[C@@H](OCc2ccc(CO)cc2)O1	none
Cc1cc(C)n(-c2ccc(NC(=O)C3CCN(Cc4ccccn4)CC3)cc2)n1	none (no result: CHOP inh)
O=C(OCn1ncc(Br)c(Br)c1=O)c1ccccc1Cl	CHOP inh 111.4 | CHOP inh conf 124.1
O=C(c1ccc(COc2ccc(Cl)cc2)o1)N1N=C(C(F)F)CC1(O)C(F)F (centres undefined)	CHOP inh 109 | CHOP inh conf 130
COc1ccccc1NCC(O)COc1ccc(C(C)(C)C)cc1 (centres undefined)	CHOP inh 105.1 | CHOP inh conf 120.0
CCCCn1c(N)c(N(CCOC)C(=O)C2CCN(c3ncnc4sc(C)c(C)c34)CC2)c(=O)[nH]c1=O	none (no result: CHOP inh)
Cc1ccc(-n2c(C)cc(C3N=C(N)Nc4nc5ccccc5n43)c2C)c(C)c1 (centres undefined)	CHOP inh 100 | CHOP inh conf inactive
COC(=O)c1ccc2c(c1)C(C)(C)C(/C=C/c1ccccc1O)=[N+]2C	CHOP inh 108.4 | CHOP inh conf 120.3
CC(=O)c1ccc(Nc2nc(N3CCOCC3)nc(N3CCOCC3)n2)cc1	none (no result: CHOP inh)
CCN1CCN(S(=O)(=O)c2ccc(C(C)(C)C)cc2)CC1	none (no result: CHOP inh)
Cc1ccccc1/C=N/n1c(-c2cc(-c3ccccc3)n[nH]2)n[nH]c1=S	CHOP inh 103.8 | CHOP inh conf inactive
Cc1ccc(NS(=O)(=O)c2ccc(-c3csc(C)n3)s2)c(C)c1	none
COCc1nnc(NC(=O)CCN2C(=O)c3ccccc3C2=O)s1	CHOP inh 99 | CHOP inh conf inactive
O=C(/C=C/c1ccc(O)c([N+](=O)[O-])c1)c1ccc2ccccc2c1	none (no result: CHOP inh)
COc1ccc2cc3cc(C(=O)Nc4ccc5c(c4)OCCO5)oc3nc2c1	none
CCCCC(CC)Cn1c2nc3ccccc3nc2c2c(=N)oc(C)nc21 (centres undefined)	CHOP inh 105.9 (no result: Jurkat NFkB inh, UPR CHOP act, UPR XBP1 act, 697 NFkB inh) | CHOP inh conf 103.8
CC(C)[C@H](NC(=O)c1ccc(Br)cc1)C(=O)NC1CCCCC1	none (no result: CHOP inh)
CC1(C)CC(C(CCN(Cc2ccccc2)C(=O)c2ccco2)c2ccc(F)cc2)CCO1 (centres undefined)	CHOP inh 101 (no result: Jurkat NFkB inh, UPR CHOP act, UPR XBP1 act, 697 NFkB inh) | CHOP inh conf 79
Cc1occc1C(=O)N(Cc1nc(-c2ccccc2)no1)C(C)C	none (no result: CHOP inh)
Cc1c(C(=O)Nc2ccc3oc(-c4cccnc4)nc3c2)oc2ccccc12	CHOP inh 99.8 | CHOP inh conf inactive
Cc1ccc(-c2csc(NC(=O)CN3CC(C)OC(C)C3)n2)cc1 (centres undefined)	none (no result: CHOP inh)
FC(F)(F)c1cc(-c2cccs2)nc(N2CCOCC2)n1	CHOP inh 100 | CHOP inh conf inactive
COc1ccc(Nc2nc(NCCN3CCOCC3)nc(Nc3ccc(OC)cc3)n2)cc1	none (no result: CHOP inh)
CC1CCN(c2c(NCC3CCC(C(=O)NCc4ccc(F)cc4)CC3)c(=O)c2=O)CC1 (centres undefined)	none
COc1ccc(-n2c(C)cc(C(=O)Cn3nnc4ccccc4c3=O)c2C)cc1	none
O=S(=O)(NCC(Nc1ccc(Cl)cc1)c1ccccc1)c1ccc(Cl)cc1 (centres undefined)	CHOP inh 107.9 | CHOP inh conf 112.1
O=C(Nc1ccc(C(F)(F)F)cc1)C1CCCCN1S(=O)(=O)c1ccccc1 (centres undefined)	none (no result: CHOP inh)
NC(=O)CC(NC(=O)Cc1ccc(Br)cc1)c1ccc(N2CCN(c3ccccc3)CC2)c([N+](=O)[O-])c1 (centres undefined)	CHOP inh 103 | CHOP inh conf inactive
CC1=CC(=O)C=C(C)C1=NOC(=O)/C=C\c1ccccc1	CHOP inh 101 | CHOP inh conf inactive
COc1ccc(/C=C2/C(=O)N(c3ccccc3)N=C2C)cc1	none (no result: CHOP inh)
O=C(COC(=O)CNS(=O)(=O)c1cccc(Br)c1)Nc1ccccc1Sc1ccccc1	CHOP inh 96 | CHOP inh conf inactive
CC(C)OP(=O)(OC(C)C)C(Nc1ccccc1)c1ccc2c(c1)OCO2 (centres undefined)	none
CCCCN(CCCC)c1nc2ccccc2nc1C(C#N)C(=O)NCCCOC (centres undefined)	none
COc1cc(C(=S)N2CCOCC2)cc(OC)c1OC(=O)c1ccc(C)cc1	none (no result: CHOP inh)
CCCCNc1ccc(C(CC(N)=O)NC(=O)Cc2cccc3ccccc23)cc1[N+](=O)[O-] (centres undefined)	CHOP inh 104 | CHOP inh conf inactive
O=C(CC(NC(=O)c1ccccc1)c1ccccc1)Nc1cccc2ccccc12 (centres undefined)	CHOP inh 104 | CHOP inh conf inactive
C=C(C)COc1ccc(-c2n[nH]c(C)c2-c2ccc(OC)cc2)c(O)c1	CHOP inh 107.5 | CHOP inh conf inactive
CC1(C)Cc2c(C#N)c(NCc3ccco3)nc(-c3ccco3)c2CO1	none
CCOC(=O)/C(=C\c1ccc(OC(F)F)cc1)C1=Nn2c(nnc2-c2ccc(Cl)cc2)SC1	CHOP inh 107 (no result: Jurkat NFkB inh, UPR CHOP act, UPR XBP1 act, 697 NFkB inh) | CHOP inh conf 120
